# From PubChem BioAssay
# Sampled rows, rich in hits. Any-hit rate of the full collection: about 2.2%.
# PPC-1+TRAIL kill: PPC-1 cancer cell killing with TRAIL present. PPC-1 cells + TRAIL, ATPLite viability luminescence. hit rate 0.41% among 220,000. cell killing (% activity), % at 4 µM or 5 µM. AID 1443;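 active = cell killing above 50% in the first pass at 4 µM, then a duplicate retest at 5 µM averaging 50% or more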
# NF-kB neuron act: compounds increasing NF-kB expression in human neuronal cells. NF-kB reporter expression; stronger effect = higher value. fold change at 12.5 µM. hit rate 1.6% among 190,000; in the data active = fold change above about 3.3
# FLuc stim CS: firefly luciferase counter-screen for stimulation assays; P08659; ATPlite luciferase biochemical, luminescence, 10 min; 0 = ATP-free wells, 1 = DMSO control; activation factor at 10 µM; 200,000 tested, under 10 active;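 active = luciferase activation factor, scaled between plate controls, of at least 2 with compound at 10 µM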
# Target sequence (P08659 whole entry, looked up): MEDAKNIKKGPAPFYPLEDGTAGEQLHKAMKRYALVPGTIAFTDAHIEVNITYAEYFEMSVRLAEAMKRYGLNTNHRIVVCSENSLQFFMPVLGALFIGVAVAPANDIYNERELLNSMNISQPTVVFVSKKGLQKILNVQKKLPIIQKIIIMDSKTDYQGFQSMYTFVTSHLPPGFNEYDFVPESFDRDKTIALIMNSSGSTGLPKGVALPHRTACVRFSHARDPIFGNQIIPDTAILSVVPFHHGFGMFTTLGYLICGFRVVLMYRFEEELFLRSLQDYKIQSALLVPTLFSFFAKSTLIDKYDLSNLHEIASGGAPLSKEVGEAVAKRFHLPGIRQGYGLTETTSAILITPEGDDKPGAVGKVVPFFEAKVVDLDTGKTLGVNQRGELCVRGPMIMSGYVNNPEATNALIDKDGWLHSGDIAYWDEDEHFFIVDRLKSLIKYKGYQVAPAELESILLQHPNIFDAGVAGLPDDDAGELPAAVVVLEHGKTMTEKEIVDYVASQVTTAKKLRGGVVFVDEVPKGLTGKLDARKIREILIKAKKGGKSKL
#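 Assay system – cell-free luciferase reagent · Medium – PBS-based ATP solution · Dosing – test compounds dosed from 2 mM stocks in 100% DMSO · Timing – 10 min, room temperature · Technique – light output (luminescence) · Measure – luminescence gain marking luciferase activators · Controls – No-ATP low control, compound-free enzyme-plus-ATP high control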
# FLuc inhib CS: counter-screen for luciferase assay inhibitors: firefly luciferase inhibition | ATPLite firefly luciferase biochemical luminescence, 10 min | inhibition, % at 10 µM | hit rate 1.5% among 200,000 | AID 1006;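 active = inhibition above about 50% when tested at 10 µM, limit read from the data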
# APP 5'UTR act: activates APP 5'UTR luciferase reporter; AID 1276; activation, % at 2 µM; hit rate 1% among 190,000; SH-SY5Y APP 5'UTR luciferase reporter, luminescence; zero percent = DMSO vehicle wells;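 active = activation above a set limit, based on mean plus 3 SD of controls, cut at about 140% in these data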
# C8 TRAIL sens: caspase-8 TRAIL sensitization; NB7+C8 cells + TRAIL, ATPlite viability luminescence; inhibition (viability loss, TRAIL sensitization), % at 10 µM; hit rate 1% among 360,000;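 active = compounds causing at least 50% loss of cell viability in the single-dose screen, relative to plate controls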
# PPC-1 tox: kills PPC-1 cells; shares compounds with PPC-1+TRAIL kill; PPC-1 viability, ATPlite luminescence, overnight; cytotoxicity, % at 5 µM; hit rate 50% among 1,200; AID 1447;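 active = reconfirmed compounds whose average cytotoxicity reaches 50% or more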
# A number is an active result; . = inactive; / = no result shown.
SMILES,PPC-1+TRAIL kill,NF-kB neuron act,FLuc stim CS,FLuc inhib CS,APP 5'UTR act,C8 TRAIL sens,PPC-1 tox
CC(C)c1ccc(-c2nc3ccccc3s2)cc1,91.1,/,/,/,/,93.3,92.0
Cc1ccc(-c2nn(-c3ccccc3)cc2/C=N/NC(=O)c2ccncc2)o1,.,.,.,.,157.7,.,.
CSc1ccc(NC(=O)C2(C)CCN2C(=O)c2sccc2C)cc1 (stereo not given),/,/,/,/,/,.,/
COc1ccc(S(=O)(=O)N2CCCCC2c2cc(C(=O)NCc3ccccc3)no2)cc1 (stereo not given),/,/,/,/,/,.,/
CCNC(=O)C1(C)CCCN(Cc2cccc(Oc3ccccc3)c2)C1 (stereo not given),/,/,/,/,/,.,/
COc1ccc(Cl)cc1Cn1c(C)c(C(=O)NCc2ccc(F)cc2)sc1=O,/,/,/,/,/,.,/
c1ccc(Nc2ncnc3c2oc2ccccc23)cc1,.,.,.,.,.,.,.
CCOC(=O)N1N=C(c2ccccc2)CC1(O)C(F)(F)F (stereo not given),.,.,.,.,.,.,/
COc1ccc(OC)c(NC(=O)C2(C)CCN2C(=O)C2(c3ccc(Cl)cc3)CCC2)c1 (stereo not given),/,/,/,/,/,.,/
O=C(Nc1ccc2c(c1)OCCO2)c1cncc(Br)c1,.,4.88,.,65.0,157.3,.,.
O=C1NC[C@H](CCCCN2C[C@H](Cc3ccc(O)cc3)N(CCc3ccccc3)C(=O)C2=O)N(CCC2CCCCC2)C1=O,/,/,/,/,/,.,/
O=C(Nc1ccc(NC(=O)c2ccco2)nc1)c1ccco1,52.6,4.03,.,84.0,164.2,68.5,51.9
O=C(N/N=C/c1ccc(N2CCOCC2)cc1)c1ccc(NS(=O)(=O)c2cccs2)cc1,.,.,.,.,.,.,/
CN(C)Cc1csc(Nc2ccc(C(F)(F)F)cn2)n1,/,/,/,/,/,.,/
OC(c1ccc(F)c(F)c1)c1nc(-c2ccc3ccccc3c2)cs1 (stereo not given),/,/,/,/,/,.,/
CCNC(=S)Nc1ccc2c(c1)c(=O)n(C)n2-c1ccc(C(C)(C)C)cc1,/,/,/,/,/,.,/
CC(=O)c1ccc(N=Nc2ccc(N)cc2)cc1,54.1,/,/,/,/,82.6,54.8
COc1ccc(Cl)cc1NC(=O)N1CCN(S(C)(=O)=O)CC1,.,.,.,.,.,.,.
O=C(CN1CCC(NC(=O)c2ccccc2F)CC1)Nc1ccc2c(c1)OCCO2,.,.,.,.,.,.,.
O=C(Nc1ccc2c(c1)OCCO2)c1[nH]c(C(F)(F)F)nc1-c1ccccc1,/,/,/,/,/,.,/
CSc1ccc(/C=C/C(=O)Nc2ccccc2)cc1,64.2,6.28,.,82.9,210.3,58.1,66.4
COc1ccc(C=C2SC(=O)NC2=O)cc1OC,/,/,/,/,/,.,/
COc1cc(SC)ccc1C(=O)Nc1ccc(Br)cn1,88.5,/,/,/,/,86.5,88.2
COc1ccc(C2NCCc3c2[nH]c2ccccc32)cc1CN1CCc2cc(OC)c(OC)cc2C1C (stereo not given),.,/,/,/,/,.,.
COc1ccc(-c2cc(=O)c3cc(OC)ccc3[nH]2)cc1,65,4.7,.,87,.,73,62
SMILES,PPC-1+TRAIL kill,NF-kB neuron act,FLuc stim CS,FLuc inhib CS,APP 5'UTR act,C8 TRAIL sens,PPC-1 tox
O=C(Nc1ccn(C2CCC(CO)O2)c(=O)n1)c1ccccc1 (stereo not given),/,/,/,/,/,.,/
COc1cccc(C(=O)/C=C/Nc2cccc(O)c2)c1,85.1,12.1,.,95.8,148.1,82.3,86.1
N#Cc1cccc(C2CC(OCCF)=CC(=O)O2)c1 (stereo not given),/,/,/,/,/,.,/
O=C1[C@H]2[C@@H]3CCN1CCC[C@@H]2C=C[C@@H]3c1ccc(Br)cc1,/,/,/,/,/,.,/
Cc1cc(/C=N/Nc2ncnc(N)c2[N+](=O)[O-])c(C)n1-c1ccccc1,86,/,/,/,/,85,87
COc1ccccc1/C=C/C(=O)OCC(=O)Nc1ccc2c(c1)OCCO2,/,/,/,/,/,.,/
COc1ccc(/C=C/c2nc3ccccc3n2C)cc1,93.2,.,.,97.1,.,87.9,92.5
COc1cc(OC)nc(Nc2nc(CN)cs2)n1,/,/,/,/,/,.,/
O=C(N/N=C/c1cn(-c2ccccc2)nc1-c1cccs1)c1ccncc1,.,.,.,.,.,.,/
Cn1cnnc1SCCn1c(N2CCCCC2)nc2c1c(=O)[nH]c(=O)n2C,.,.,.,.,.,.,.
